These results are taken from ChEMBL document CHEMBL2169852, “Naphthomycins L-N, ansamycin antibiotics from Streptomyces sp. CS” (J Nat Prod, 2012).

For orientation: MIC means the least concentration at which growth counts as inhibited. Read a high MIC as weaker potency. Broadly, the IC50 is the concentration at which inhibition is half-maximal. Read a high IC50 as weaker potency.

≈ marks a conversion by molar mass, not a printed value. Calls of active or inactive are those of the source. No cut-off for these calls is given here.

The subject of experiment [1] is Fusarium oxysporum. The experiment in a line: Antifungal activity against Fusarium oxysporum at 800 ug/ml incubated for 48 hrs by microdilution method. The experiment is classed as functional, organism-based. In short, it runs like this:
(§1)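 Modified standardized broth microdilution. Phytopathogenic fungi pre-grown on PDA at 22 °C for 7–10 days. Test compounds added at 50–800 μg/mL to wells with fungal suspension, 0.2 mL final volume, DMSO ≤3% final. DMSO served as negative control and fungus without compound as positive control. Incubation 22 °C, 48 h. MIC taken as lowest concentration with no visible growth. Run in triplicate.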
(In general: Broth dilution looks for growth in wells or tubes with falling amounts of substance.)

A short description of experiment [2]: Antifungal activity against Verticillium cinnabarinum at 800 ug/ml incubated for 48 hrs by microdilution method. It is filed as functional. In a few lines:
as §1

In experiment [3] the test system is SMMC-7721. Nature of the experiment: Growth inhibition of human SMMC7721 cells at 40 uM by MTT assay. The experiment is classed as functional, cell-based. In general terms: Tetrazolium assays rely on reduction of a dye to a coloured formazan, in cell work by metabolically active cells.
The test system of experiment [4] is Pyricularia oryzae. The experiment in a line: Antifungal activity against Pyricularia oryzae at 800 ug/ml incubated for 48 hrs by microdilution method. The experiment is classed as functional, organism-based. In a few lines:
(§2)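 Fungus pre-grown on PDA at 22 °C for 7–10 days. Modified standardized broth microdilution with compounds at 50–800 μg/mL (final) in fungal suspension, final DMSO ≤3%. DMSO-only and compound-free fungal wells served as controls. Incubated at 22 °C for 48 h. MIC is the lowest concentration with no visible growth. Run in triplicate.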

For experiment [5], the system named is Fusarium verticillioides. The experiment in a line: Antifungal activity against Fusarium moniliforme at 800 ug/ml incubated for 48 hrs by microdilution method. It is filed as functional, organism-based. In a few lines:
as §1

Experiment [6] relates to MCF7. Nature of the experiment: Growth inhibition of human MCF7 cells at 40 uM by MTT assay. The experiment is classed as functional, cell-based.
The subject of experiment [7] is HL-60. The experiment in a line: Growth inhibition of human HL60 cells at 40 uM by MTT assay. The experiment is classed as functional, cell-based.
Experiment [8] can be described thus: Antifungal activity against Gaeumannomyces graminis at 800 ug/ml incubated for 48 hrs by microdilution method. The experiment is classed as functional. In a few lines:
as §1

Experiment [9] concerns A549. Nature of the experiment: Growth inhibition of human A549 cells at 40 uM by MTT assay. It is filed as functional, cell-based.
In experiment [10] the test system is SW480. Nature of the experiment: Growth inhibition of human SW480 cells at 40 uM by MTT assay. It is filed as functional, cell-based.
Experiment [11] concerns Fusarium verticillioides. Nature of the experiment: Antifungal activity against Fusarium moniliforme incubated for 48 hrs by microdilution method. It is filed as functional. In short, it runs like this: as §1
For experiment [12], the system named is MCF7. The experiment in a line: Growth inhibition of human MCF7 cells by MTT assay. It is filed as functional, cell-based.
For experiment [13], the system named is HL-60. The experiment in a line: Growth inhibition of human HL60 cells by MTT assay. The experiment is classed as functional, cell-based.
Experiment [14] deals with Pyricularia oryzae. The experiment in a line: Antifungal activity against Pyricularia oryzae incubated for 48 hrs by microdilution method. The experiment is classed as functional. In a few lines: as §2
A short description of experiment [15]: Antifungal activity against Gaeumannomyces graminis incubated for 48 hrs by microdilution method. The experiment is classed as functional. In a few lines: as §1
Experiment [16] has as its system A549. Nature of the experiment: Growth inhibition of human A549 cells by MTT assay. It is filed as functional, cell-based.
For experiment [17], the system named is SW480. The experiment in a line: Growth inhibition of human SW480 cells by MTT assay. The experiment is classed as functional, cell-based.
The nature of experiment [18]: Antifungal activity against Verticillium cinnabarinum incubated for 48 hrs by microdilution method. The experiment is classed as functional. In a few lines: as §1
In experiment [19] the test system is SMMC-7721. Nature of the experiment: Growth inhibition of human SMMC7721 cells by MTT assay. It is filed as functional, cell-based.
In experiment [20] the test system is Fusarium oxysporum. The experiment in a line: Antifungal activity against Fusarium oxysporum incubated for 48 hrs by microdilution method. The experiment is classed as functional. In short, it runs like this:
as §1

With `C/C1=C/C=C\C=C\[C@H](C)[C@@H](O)CC(=O)/C(C)=C/C[C@H](O)/C=C/[C@H](C)[C@H](O)[C@@H](C)/C=C(\C)C(=O)c2c(O)c(C)cc3c2C(=O)C(O)=C(NC1=O)C3=O`, the result (in the experiment with Fusarium oxysporum [1]; in [2]; in the experiment with Pyricularia oryzae [4]; in the experiment on Fusarium verticillioides [5]; in experiment [8]) was inactive. Besides, the “growth inhibition (GI)” value in the experiment on SMMC-7721 [3], in the experiment with MCF7 [6], in the experiment on HL-60 [7], in the experiment on A549 [9] and with SW480 [10] was “inactive” in each case.
Turning to `C/C1=C/C=C\C=C\[C@H](C)[C@@H](O)CC(=O)/C(C)=C/C[C@H](O)/C=C/[C@H](C)[C@H](O)[C@@H](C)/C=C(\C)C(=O)c2c(O)c(C)cc3c2C(=O)C(SCC(=O)O)=C(NC1=O)C3=O`, the outcome (with Fusarium oxysporum [1]; in experiment [2]; with Pyricularia oryzae [4]; with Fusarium verticillioides [5]; in experiment [8]) was inactive. Besides, the “growth inhibition (GI)” value in the experiment with SMMC-7721 [3], with MCF7 [6], in the experiment with HL-60 [7], with A549 [9] and with SW480 [10] was “inactive” throughout.
On to `C/C1=C/C=C\C=C\[C@H](C)[C@@H](O)CC(=O)/C(C)=C/C[C@H](O)/C=C/[C@H](C)[C@H](O)[C@@H](C)/C=C(\C)C(=O)c2c(O)c(C)cc3c2C(=O)C=C(NC1=O)C3=O`, for which the outcome (in the experiment with Fusarium oxysporum [1]; in experiment [2]; in the experiment on Pyricularia oryzae [4]; with Fusarium verticillioides [5]; in experiment [8]) was inactive. Also, the “growth inhibition (GI)” value in the experiment with SMMC-7721 [3], with MCF7 [6], in the experiment on HL-60 [7], with A549 [9] and with SW480 [10] was “inactive” each time.
On to `C/C1=C/C=C\C=C\[C@H](C)[C@@H](O)CC(=O)/C(C)=C/C[C@H](O)/C=C/[C@H](C)[C@H](O)[C@@H](C)/C=C(\C)C(=O)c2c(O)c(C)cc3c2C(=O)C(Cl)=C(NC1=O)C3=O` [NAPHTHOMYCIN A], for which the MIC in the experiment on Fusarium verticillioides [11] was 100 µg/mL (≈ 139 µM); against Pyricularia oryzae [14], 400 µg/mL (≈ 555 µM); in experiment [15], 400 µg/mL (≈ 555 µM); in experiment [18] it was 400 µg/mL (≈ 555 µM); in the experiment with Fusarium oxysporum [20], 400 µg/mL (≈ 555 µM). Also, the IC50 with MCF7 [12] came out at 11.7 µM; with HL-60 [13] it was 25.6 µM; in the experiment with A549 [16] it was 15.9 µM; in the experiment on SW480 [17], 11.7 µM; in the experiment on SMMC-7721 [19], 16.6 µM.
With `C/C1=C/C=C\C=C\[C@H](C)[C@@H](O)CC(=O)/C(C)=C/C[C@H](O)/C=C/[C@H](C)[C@H](O)[C@@H](C)/C=C(\C)C(=O)c2c(O)c(C)cc3c2C(=O)C(N)=C(NC1=O)C3=O` [NAPHTHOMYCIN L], the MIC was determined as 300 µg/mL (≈ 428 µM) against Fusarium verticillioides [11]; 600 µg/mL (≈ 856 µM) against Pyricularia oryzae [14]; 600 µg/mL (≈ 856 µM) in [15]; 600 µg/mL (≈ 856 µM) in experiment [18]; 600 µg/mL (≈ 856 µM) in the experiment on Fusarium oxysporum [20]. The “growth inhibition (GI)” value with SMMC-7721 [3], in the experiment with MCF7 [6], with HL-60 [7], in the experiment on A549 [9] and in the experiment with SW480 [10] was “inactive” throughout.
`C/C1=C/C=C\C=C\[C@H](C)[C@@H](O)CC(=O)/C(C)=C/C[C@H](O)/C=C/[C@H](C)[C@H](O)[C@@H](C)/C=C(\C)C(=O)c2c(O)c(C)cc3c2C(=O)C(NCCSC2=C4NC(=O)\C(C)=C/C=C\C=C\[C@H](C)[C@@H](O)CC(=O)/C(C)=C/C[C@H](O)/C=C/[C@H](C)[C@H](O)[C@@H](C)/C=C(\C)C(=O)c5c(O)c(C)cc(c5C2=O)C4=O)=C(NC1=O)C3=O`: the outcome (in the experiment with Fusarium oxysporum [1]; in experiment [2]; with Pyricularia oryzae [4]; in the experiment on Fusarium verticillioides [5]; in [8]) was inactive. For the same molecule, the “growth inhibition (GI)” value in the experiment on SMMC-7721 [3], in the experiment on MCF7 [6], in the experiment with HL-60 [7], in the experiment on A549 [9] and with SW480 [10] was “inactive” in each case.
